Screening data: PubChem BioAssay, The Scripps Research Institute Molecular Screening Center
MBD2 DNA inh = inhibitors of MBD2 binding to methylated DNA, primary screen, biochemical, TR-FRET, DNA-binding domain, human. MBD2 binding to methylated oligonucleotide. inhibition, % at 4.4 µM. 370,000 tested, 0.31% active. AID 686964, 2013; in the data active = inhibition above about 13%
LEDGF integ inh = blockers of LEDGF/p75-dependent integrase strand transfer – biochemical, TR-FRET, high throughput, primary screen | TR-FRET IN-LEDGF/p75 DNA integration, Eu/Cy5 | 370,000 tested, 0.64% active | inhibition, % at 3.7 µM | AID 743269, 2014 | HIV-1 integrase (with human LEDGF/p75);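 active = inhibition above the screen-wide mean plus 3 SD, cut at about 13% in these data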;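 note: signal is the Cy5 over europium emission ratio at 671 and 618 nm; 0% = plate median of compound wells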
TDP2 inh = human TDP2 enzyme inhibitors, primary screen, biochemical, epi absorbance, recombinant enzyme; Tyrosyl-DNA phosphodiesterase 2 (Homo sapiens), O95551; inhibition, % at 12.8 µM; 370,000 tested, 0.34% active; T5PNP hydrolysis, p-nitrophenol absorbance 415 nm;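 active = inhibition above the mean of all tested compounds plus 3 SD, set per campaign, cut at about 25% in these data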;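 note: 0% = DMSO with enzyme and 100% = buffer with substrate but no TDP2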
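Assay system: Recombinant human TDP2 | Quantity: 120 nM TDP2 per well | Incubation: 2 h at 37 °C | Signal: Epi absorbance | Evaluation: Percent inhibition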
UHRF1 binding = UHRF1 methylated DNA binding inhibitors, primary screen, counter-screen for MBD2 inhibitor project, biochemical, TR-FRET, human UHRF1, single concentration. UHRF1 binding to methylated oligo. 370,000 tested, 0.75% active. AID 687016, 2013. E3 ubiquitin-protein ligase UHRF1 (Homo sapiens), Q96T88. inhibition, % at 4.4 µM;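 note: UHRF1 SRA domain binding a hemimethylated CpG hairpin DNA probe; 0% = median of test compound wells and 100% = reference inhibitor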
UHRF1 DNA bind = UHRF1 methylated DNA binding inhibitors, counter-screen for MBD2 inhibitor project, biochemical, TR-FRET, human UHRF1 | AID 720530, 2013 | UHRF1 binding to methylated oligonucleotide | 1,000 tested, 25% active | inhibition, % at 4.4 µM | shares compounds with MBD2 DNA inh;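 note: UHRF1 SRA domain binding a labeled hemimethylated CpG hairpin DNA; 0% = vehicle only and 100% = reference inhibitor with vehicle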
MBD2 confirm = inhibitors of MBD2 binding to methylated DNA, confirmation, biochemical, TR-FRET, DNA-binding domain, human; shares compounds with MBD2 DNA inh; TR-FRET MBD2-DBD binding to methylated oligonucleotide; inhibition, % at 4.4 µM; 1,000 tested, 26% active; in the data active = inhibition above about 14%
The depositor's hits bear a star; / = not tested or not shown. Rows were chosen to be rich in hits. Some 1.6% of all compounds tested hit in one or more screens of this group. Cut-off read from the data, not from the text of the source, unless noted: active = inhibition above about 21%; inactive = the rest.

SMILES	MBD2 DNA inh	LEDGF integ inh	TDP2 inh	UHRF1 binding	UHRF1 DNA bind	MBD2 confirm
CC(C)(C)[C@H]1C=C(C(=O)NC2CC2)O[C@@H](OCc2ccc(CO)cc2)C1	2.4	0.5	-13.9	3.0	/	/
COc1cc2c(cc1NC(=O)COC(=O)Cn1cnc3ccccc31)oc1ccccc12	18.6*	-1.6	2.8	-4.2	2.6	2.6
COc1cccc(C(=O)NC2CC3CCCC(C2)N3CC(=O)Nc2ccccc2)c1 (configuration not stated)	13.2*	3.0	10.9	20.6	12.1	4.6
COc1ccc(NC(=O)c2noc3c2CCC3)cc1	13.4*	4.6	13.7	31.1*	17.4	7.6
O=C(O)CCCCC1CCSS1 (configuration not stated)	22.4*	0.7	-9.0	48.1*	36.4*	15.8*
CC(C)(C)c1ccc(C(=O)N/C(=C\c2ccco2)C(=O)O)cc1	-1.6	11.2	3.0	0.8	/	/
CC(=O)C1C(c2ccc(F)c(F)c2)NC(=O)NC1(O)C(F)(F)F (configuration not stated)	24.4*	-4.8	0.4	3.2	5.3	0.3
C#CCOCCOCCOCCNc1nc(N2CCN(C(=O)[C@H](CCCCN)n3cc([C@@H](N)C(C)CC)nn3)CC2)nc(N2CCN(C(=O)[C@H](CCCCN)n3cc([C@@H](N)C(C)CC)nn3)CC2)n1 (some centres not stated)	15.7*	1.7	-1.4	16.4	5.6	3.0
NNC(=O)Cn1c2ccccc2c2ccccc21	13.8*	3.4	2.2	-2.4	7.9	2.9
Cc1ccc(-c2cc3nc(C)cc(C)n3n2)cc1	-2.0	-2.0	-0.8	2.5	/	/
Cc1cccc(C)c1NC(=O)[C@H]1CC(=O)O[C@@H]1c1ccccc1	-3.8	2.8	-2.3	0.1	/	/
COc1cc(Cl)c(C)cc1NC(=O)CSc1sc2c(O)cc(=O)[nH]c2c1C#N	17.5*	10.5	0.0	33.1*	16.8	6.2
O=C1C2CCCN2C(=S)N1C1CCCCC1 (configuration not stated)	4.9	-5.6	-3.5	1.1	/	/
COC(=O)c1ccc2nc(C3CCCCC3)c(Cc3ccccc3)n2c1	6.2	7.0	-2.4	20.3	/	/
Cc1ccc(-n2nc3c(c2NC(=O)c2cccs2)CS(=O)(=O)C3)c(C)c1	15.2*	-0.7	-6.4	-1.7	5.9	3.1
CCC(=O)N/N=C/c1ccc(-c2ccc([N+](=O)[O-])cc2)o1	-4.3	0.9	7.3	-5.6	/	/
O=C1CCC[C@H]2C[C@H](NCc3cccc(I)c3)CC[C@]23CCCN13	-5.1	-0.1	-10.6	-1.2	/	/
CCCCCCCCN1C(=O)[C@@H](CC(=O)NCC23CC4CC(CC(C4)C2)C3)C[C@@]2(C(=O)OC)C1=C[C@H](C(C)(C)C)O[C@@H]2C	-0.7	-2.2	5.5	1.8	/	/
C/C(=N/NC(=O)c1ccco1)c1ccc(NC(=O)c2ccc(F)cc2)cc1	13.7*	-1.3	-15.7	7.2	0.3	2.1
O=C(c1cc(COc2ccc(F)cc2F)on1)N1CCCC(c2ccccc2)C1 (configuration not stated)	14.9*	4.9	-8.0	24.6*	3.9	2.2
CN(C)S(=O)(=O)c1cccc(C(=O)N/N=C\c2ccccc2)c1	-1.3	-3.3	-4.9	2.5	/	/
CS(=O)(=O)N1CCC[C@]2(CC[C@@H](CCC#N)O2)C1	-4.6	-4.7	-1.3	0.4	/	/
COc1cccc(-n2c(=O)c3c(C)c(C(=O)N(C)C)sc3n(CC(=O)NCC3CCCO3)c2=O)c1 (configuration not stated)	16.4*	-8.4	-12.3	-1.9	8.5	3.5
Cc1nccn1-c1ccc(C=O)cc1	40.5*	2.0	-2.8	2.5	-0.3	3.2
O=C(c1cc(F)ccc1F)N1CCC(Oc2cccnc2)CC1	-2.7	3.4	7.5	-3.2	/	/
SMILES	MBD2 DNA inh	LEDGF integ inh	TDP2 inh	UHRF1 binding	UHRF1 DNA bind	MBD2 confirm
CC(=O)Nc1ccc(S(=O)(=O)NC(CC(=O)O)c2ccc(OC(C)C)cc2)cc1 (configuration not stated)	16.6*	-2.7	5.5	23.2*	11.5	4.7
O=C(N/N=C/C=C/c1ccccc1)c1cc(C2CC2)[nH]n1	20.6*	0.3	-3.6	-2.2	1.4	0.0
C=C(C)C(=O)Nc1cccc(C2=NOC3(C2)C[C@H](C(N)=O)N(C(=O)c2ccccc2C(=O)c2ccccc2)C3)c1 (some centres not stated)	31.1*	12.3	-5.8	79.6*	66.5*	42.1*
O=C(CNc1cccc2ccccc12)N/N=C/C=C/c1ccco1	0.3	-0.6	4.7	-4.6	/	/
CCOc1cc(/C=N/n2cnnc2)ccc1OS(=O)(=O)c1ccc(C)cc1	14.3*	-6.0	-7.5	5.3	7.1	2.1
CC1CN(c2nc3ccccc3nc2SCC(=O)N2CCN(S(=O)(=O)c3ccccc3)CC2)CC(C)O1 (configuration not stated)	-1.0	-0.7	-4.6	-3.1	/	/
O=C(Cn1cc(COc2ccc3ccc(=O)oc3c2)nn1)c1ccc(O)cc1	-6.0	6.6	-0.2	8.5	/	/
Cc1ccc(C(=O)NCC(=O)OCc2nc3sc(C)c(C)c3c(=O)[nH]2)cc1	-1.8	-2.0	-6.0	1.6	/	/
C=CCN(CC#CC1=CCCCC1)CC1CC1	-1.7	0.8	-5.7	2.7	/	/
COC(=O)c1ccc(OCc2cc(=O)n3ccsc3n2)cc1	13.4*	4.1	-2.0	-2.8	10.8	5.9
O=C(Nc1nnc(SCC(=O)N2CCCCC2)s1)c1c(F)cccc1F	32.9*	0.2	9.6	-2.3	6.7	2.9
CCOC(=O)[C@]12CCCCC/C=C\1N(CCc1ccc(Cl)cc1)C(=O)[C@H]2CC(=O)NCCCOC	-4.5	-1.6	5.0	-0.6	/	/
COc1ccc(/C=C(\C#N)C(=O)N2CCOCC2)cc1Br	40.8*	-1.1	-4.6	0.7	4.5	1.8
C=CCn1c(C)cc(C(=O)CSc2nc3ccccc3[nH]2)c1C	19.5*	-1.8	2.2	-3.3	8.6	2.1
COc1ccccc1NS(=O)(=O)/C=C/c1ccccc1	13.8*	-3.4	-1.9	4.1	5.8	3.8
C=CCn1c(SCC(=O)OC(C)C)nnc1-c1ccc(C)cc1	14.5*	2.4	3.6	0.1	8.3	4.2
CCOC(=O)N1CCN(C(=O)c2ccc(C#CC3(O)CCCCC3)cc2)CC1	14.7*	8.0	18.6	25.9*	10.9	0.7
